Bioassay records (PubChem)
A selection: hits, their analogues and other compounds. The true share with any hit is near 12%.
L major viab: inhibitors of Leishmania major promastigote growth; Leishmania major promastigotes, resazurin fluorescence viability; inhibition, % at 10 µM; hit rate 9% among 200,000; in the data active = inhibition above about 50%;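 also: promastigotes grown with compound for 44 hours at 28 °C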
ABCG2 block: human ABCG2 inhibition, ABCB1 as counter-screen; Q9UNQ0; IgMXP3 cells, JC-1 efflux, flow cytometry; inhibition, % at 6.6 µM; hit rate 0.1% among 190,000; AID 1325;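 active = inhibition above 80%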;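 also: 0% = DMSO and 100% = nicardipine control wells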
Target sequence (Q9UNQ0 whole entry, looked up): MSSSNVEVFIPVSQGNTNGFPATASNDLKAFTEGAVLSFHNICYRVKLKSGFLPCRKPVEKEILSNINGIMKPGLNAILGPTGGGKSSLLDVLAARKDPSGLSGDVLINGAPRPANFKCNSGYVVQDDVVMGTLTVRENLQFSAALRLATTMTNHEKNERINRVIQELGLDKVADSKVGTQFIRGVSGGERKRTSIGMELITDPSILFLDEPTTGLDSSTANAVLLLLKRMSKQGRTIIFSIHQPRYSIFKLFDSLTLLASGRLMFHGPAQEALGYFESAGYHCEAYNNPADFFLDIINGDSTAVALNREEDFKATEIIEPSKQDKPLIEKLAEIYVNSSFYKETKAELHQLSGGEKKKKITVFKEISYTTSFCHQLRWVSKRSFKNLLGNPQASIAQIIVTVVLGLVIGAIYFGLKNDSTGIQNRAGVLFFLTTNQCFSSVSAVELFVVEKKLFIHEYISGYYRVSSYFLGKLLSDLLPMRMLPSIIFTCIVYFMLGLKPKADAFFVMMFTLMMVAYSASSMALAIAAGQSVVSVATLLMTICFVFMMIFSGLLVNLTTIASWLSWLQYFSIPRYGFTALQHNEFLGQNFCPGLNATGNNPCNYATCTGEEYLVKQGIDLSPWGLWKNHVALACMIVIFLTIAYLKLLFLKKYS
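Times: 10 min at 25 °C | Test system: Two drug-resistant human cell lines, ABCG2 and ABCB1 | Quantity: 3 million cells/mL final, two lines in 1:1 ratio | Signal: Flow cytometry, 530 nm JC-1 signal | Dosing: Compound at 6.6 µM | Controls: Nicardipine and DMSO wells | Reagent: JC-1 as fluorescent efflux pump substrate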
WT yeast gro inh: growth inhibition of WT yeast, mitochondrial fusion screen | mitochondrial fusion phenotypic screen, WT strain | AID 1362 | hit rate 2.1% among 190,000 | inhibition, % at 10 µM; in the data active = inhibition above about 58%; tested in S. cerevisiae
ABCB1 block: human ABCB1 inhibition, ABCG2 as counter-screen; AID 1326; CCRF-Adr cells, JC-1 efflux, flow cytometry; hit rate 0.067% among 190,000; P08183; inhibition, % at 6.6 µM; in the data active = inhibition above about 40%;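 also: 0% = vehicle and 100% = reference inhibitor; higher value means more JC-1 retained so stronger ABCB1 efflux block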
RAM network inh: yeast RAM network inhibition | S. cerevisiae dse1pr::URA3 reporter, 5-FOA growth OD615, 2 d; analog-sensitive cbk1-as2 kinase mutant strain | inhibition, % at 50 µM | hit rate 1.8% among 190,000;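 active = inhibition above a set limit, 3 SD over mean compound inhibition, cut at about 8.4% in these data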;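 also: 0% = DMSO-only wells with no growth and 100% = 10 µM 1-NA-PP1 full growth; inhibition rescues growth on 5-FOA so higher OD means more RAM inhibition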
* marks the source's active call; other numbers are inactive results; . = no result shown.

SMILES	L major viab	ABCG2 block	WT yeast gro inh	ABCB1 block	RAM network inh
Cn1nnc(C(O)CNCc2cccs2)n1 (stereo not drawn)	-3.1	0.5	.	0.0	1.8
CCc1ccccc1NC(=O)CSc1nc2n[nH]c(C)c2c(=N)n1-c1cccc(OC)c1	90.1*	3.7	-5.5	0.1	2.3
COc1ccc(/C=C/C(=O)Nc2cc(C)nn2-c2nc3ccccc3n2Cc2cccc([N+](=O)[O-])c2)cc1	-3.1	0.5	-10.1	0.1	8.9*
CCOc1ccc(-c2nnc(SCc3nnc(-c4ccccc4)o3)n2-c2ccccc2F)cc1	99.4*	7.2	13.6	2.2	4.2
COc1ccc(C(CC(=O)O)NC(=O)COc2ccc(C)cc2)cc1OC (stereo not drawn)	1.8	-0.2	-0.1	-0.1	0.9
Cc1c(NC(=O)C(C)OC(=O)c2c3c(nc4ccccc24)CCC3)c(=O)n(-c2ccccc2)n1C (stereo not drawn)	-3.9	12.5	7.3	9.1	2.1
O=C(Nc1ccc(Cl)cc1)N1CCCC1	96.0*	4.7	22.1	1.1	2.1
COC(=O)c1ccc(CN2CCN(CC=C(C)C)C(CCO)C2)cc1 (stereo not drawn)	73.0*	0.1	7.5	0.2	0.2
CCC(=O)Nc1cccc(NC(=O)c2ccc(C)cc2Cl)c1	6.7	10.3	5.6	0.7	1.2
CCOC(=O)C1(CCOc2ccccc2)CCN(CCCn2cccn2)CC1	78.8*	1.6	-2.0	2.7	-0.5
CN(C)S(=O)(=O)c1cccc(NC(=O)CN2C(=O)NC(CCc3ccccc3)C2=O)c1 (stereo not drawn)	-3.0	2.8	4.0	-0.1	1.0
Nc1nnc(CSCc2ccc(Cl)cc2Cl)s1	-0.9	-0.5	10.4	0.7	-0.1
CC(C)NS(=O)(=O)c1ccc(NC(=O)C2CC3C=CC2C3)cc1 (stereo not drawn)	-3.8	4.0	75.1*	0.7	1.9
CCOC(=O)c1c(NC(=O)CN2CCN(C)CC2)sc(C(=O)Nc2ccccc2)c1C	99.5*	9.8	5.6	10.1	1.0
CCOC(=O)c1ccc(N2CCN(c3ccccc3F)CC2)c(NC(=O)Nc2ccccc2)c1	97.2*	8.2	-37.6	.	2.7
OCCc1ccc(-c2ccc(Cl)cc2)o1	-3.4	12.5	7.4	0.8	0.3
Cc1cc(C)n(-c2ccc(C)c(Cl)c2)n1	5.2	-0.7	2.3	-0.1	-0.4
CC(C)NCc1nnc(-c2ccccc2Cl)o1	-12.6	6.0	1.7	0.2	2.3
CC1=Nc2cc(C(=O)NCc3ccco3)ccc2Sc2ccc(C)cc21	59.2*	2.1	22.0	1.1	-0.9
O=C(c1ccco1)N(CCC(c1ccccc1)c1ccco1)Cc1ccc(F)cc1 (stereo not drawn)	11.0	1.6	46.8	0.6	7.5
C/C(=N\NC(=O)CCc1ccc(S(=O)(=O)N2CCOCC2)cc1)c1ccccc1Cl	18.4	1.8	-2.0	0.3	-0.2
Cc1ccc(S(=O)(=O)NNC(=O)C2COc3ccccc3O2)cc1C (stereo not drawn)	-5.7	0.6	-42.8	0.2	1.8
c1ccc(COc2ccc(OCCCCN3CCCCC3)cc2)cc1	100.4*	1.1	24.5	0.3	0.2
CCn1cc(C(=O)N2CCCc3ccccc32)c2cc(OC)c(OC)cc2c1=O	5.4	0.2	-10.4	0.2	5.9
CCOC(=O)Cn1nc(C)c2c1CCCC2=O	0.1	-3.2	23.0	-6.2	1.4
SMILES	L major viab	ABCG2 block	WT yeast gro inh	ABCB1 block	RAM network inh
FC(F)(F)c1cccc(NC(=S)N(CCCN2CCCC2)Cc2cccn2Cc2ccc(Cl)cc2)c1	100.5*	5.9	94.7	3.4	4.0
C/C(=N\NC(=O)c1ccc(NS(=O)(=O)c2cccs2)cc1)c1ccc2c(c1)OCO2	73.6*	7.7	-1.2	1.8	0.6
S=c1[nH]nc(COc2ccccc2)n1/N=C/C=C/c1ccccc1	-6.1	-7.0	70.7*	-1.5	3.7
Cc1ccc(S(=O)(=O)NCC2(c3ccccc3)CCOCC2)cc1	11.2	1.4	4.3	0.3	1.4
CC(C)C(NC(=O)C12CC3CC(CC(C3)C1)C2)C(=O)NC1=NCCS1 (stereo not drawn)	35.4	0.5	65.6*	0.3	1.1
COCCOC(=O)c1c(C)oc2ccc(OS(C)(=O)=O)cc12	-2.0	3.1	11.8	0.6	2.5
CCOC(=O)c1cc(C#N)c(N2CCN(C)CC2)nc1-c1ccccc1	89.2*	5.1	-8.3	1.2	0.8
FC(F)(F)C(Oc1nc(NC2CCCCC2)nc(N2CCOCC2)n1)C(F)(F)F	81.2*	1.6	47.5	-7.3	1.0
COc1ccccc1NC(=O)C1=C(C)Nc2nnnn2C1c1cc(Br)ccc1OC (stereo not drawn)	96.7*	-1.0	9.3	-2.0	2.6
CCNc1ccc(Br)cc(C(=O)/C=C/c2ccc(Cl)cc2Cl)c1=O	97.8*	4.7	-3.5	3.9	4.4
CC(C)(C)c1ccc(C(=O)Nc2ccc(Cl)cc2)cc1	0.9	1.4	0.5	-0.6	4.3
N#CCOc1nc(N2CCCCC2)nc(N2CCCCC2)n1	16.5	-0.1	-6.5	0.1	-1.0
COCCN(CCOC)C(=O)c1cc2sc3ccccc3c2s1	-1.8	0.8	7.3	0.1	1.5
O=C(CCOc1ccccc1)Nc1nnc(-c2ccc3c(c2)OCCO3)o1	0.7	5.4	11.7	-0.1	5.6
CC(C)(C)c1ccc(OCCCNCc2ccccc2)cc1	99.5*	3.7	87.0*	1.9	-1.0
O=C(NCC(c1cccs1)N1CCOCC1)c1ccccc1NS(=O)(=O)c1cc([N+](=O)[O-])ccc1Cl (stereo not drawn)	-2.4	-5.1	4.8	-0.6	1.3
Brc1ccc(N=C(c2ccccc2)c2ccncc2)cc1	-1.7	-1.3	-4.3	0.1	1.3
Cc1cc(C)n(-c2nnc(C)n2/N=C/c2cc(Br)ccc2OCc2ccccc2)n1	89.2*	15.2	3.9	1.6	0.2
O=C(N/N=C/c1ccc(-c2ccccc2[N+](=O)[O-])o1)[C@H]1C[C@@H]1c1ccccc1	90.3*	0.4	39.3	-0.3	2.5
Cc1c(C#N)c(NC(=O)CCl)n(Cc2ccccc2)c1C	90.1*	1.2	-24.1	0.2	2.2
Cc1ccc2nc(N(CCCN(C)C)C(=O)c3ccc4c(c3)CCCC4)sc2c1	98.7*	3.5	79.5	1.8	0.9
